CHO parental Ca: ATP-evoked calcium signal inhibitors, parental CHO, primary screen, counter-screen for OX1R antagonist project, cell-based, fluorescence, Fluo-8 calcium dye | AID 463079, 2010 | 330,000 compounds, 0.63% hits | parental CHO-K1, ATP-induced calcium, Fluo-8 fluorescence | inhibition, % at 5.6 µM;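 active = inhibition above that plate's mean sample inhibition plus 3 SD, cut at about 26% in these data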;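 note: 0% = ATP-challenged DMSO wells and 100% = DMSO wells without ATP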
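Test system: untransfected parental CHO cell line; also added: ATP stimulus; dosing: 5.6 µM, single dose; signal: calcium-sensitive Fluo-8 fluorescence; measure: percent inhibition of ATP-evoked calcium rise, normalized to controls; benchmarks: low control ATP plus DMSO, high control DMSO only; replication: one well per compound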
TAAR1 ag: human TAAR1 agonists, primary screen, Fluo-8 calcium fluorescence, CHO RD-HGA16 cells | activation, % at 3 µM | Trace amine-associated receptor 1 (Homo sapiens), Q96RJ0 | vehicle wells 0%, saturating PEA agonist 100% | 360,000 compounds, 0.99% hits;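 active = activation above the mean activation of all test compounds in the run plus 3 SD, cut at about 38% in these data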
Target sequence (Q96RJ0 whole entry, looked up): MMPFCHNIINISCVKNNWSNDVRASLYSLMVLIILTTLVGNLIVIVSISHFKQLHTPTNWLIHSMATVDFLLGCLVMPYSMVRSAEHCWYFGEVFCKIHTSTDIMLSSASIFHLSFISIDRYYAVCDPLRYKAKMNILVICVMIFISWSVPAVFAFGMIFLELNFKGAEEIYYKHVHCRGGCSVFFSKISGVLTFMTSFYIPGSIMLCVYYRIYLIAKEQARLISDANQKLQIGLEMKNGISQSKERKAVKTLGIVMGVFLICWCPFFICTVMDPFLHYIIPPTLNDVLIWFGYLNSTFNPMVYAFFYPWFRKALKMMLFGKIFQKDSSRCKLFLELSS
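Benchmarks: low control DMSO, high control PEA (EC100); System: CHO RD-HGA16 cells carrying human TAAR1 plus Gα16; Detection: Fluo-8 fluorescence, 5 s baseline then 140 s kinetic read; Schedule: 17-24 h plating, Fluo-8 75 min 37 °C, 30 min RT; Read-out basis: % activation from peak over basal fluorescence ratio, DMSO-to-PEA scaled.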
OX1R antag-1: antagonists of human orexin 1 receptor (OX1R). Orexin/Hypocretin receptor type 1 (Homo sapiens), O43613. OX1R-expressing cells, FRET antagonist read-out. inhibition, % at 6.6 µM. 330,000 compounds, 1.8% hits. AID 485270, 2010; in the data active = inhibition mostly above about 38%, no sharp cut-off; inactive = mostly below about 40%;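 note: 0% = agonist challenge alone and 100% = reference antagonist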
TAAR1 antagonist: human TAAR1 antagonists, primary screen, Fluo-8 calcium fluorescence, CHO RD-HGA16 cells | Trace amine-associated receptor 1 (Homo sapiens), Q96RJ0 | antagonist | inhibition, % at 3 µM | 360,000 compounds, 1.5% hits | AID 624466, 2012;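 active = inhibition above a per-plate cutoff, the mean inhibition of test compounds on that plate plus 3 SD, cut at about 49% in these data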;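 note: 0% = DMSO plus EC80 beta-PEA response and 100% = DMSO alone without agonist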
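Assay system: RD-HGA16 CHO cells with stable hTAAR1 and Gα16 / Reagent: EC80 β-phenethylamine stimulus / Doses: 3 µM, single point / Timing: dye loading 75 min at 37 °C, then 30 min room temperature / Measured by: Fluo-8 intracellular calcium dye fluorescence, real-time kinetic reads / Controls: vehicle wells and EC80 agonist wells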
GalR3 antagonist: GalR3 antagonists in HEK293 cells, primary screen, cell-based, fluorescence readout. Galanin receptor type 3 (Homo sapiens), O60755. HEK293 GalR3-CNG cAMP membrane potential fluorescence; galR3 body fused to GalR1 C-terminus. inhibition, % at 3 µM. 360,000 compounds, 0.44% hits;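 active = inhibition above the screen-wide average plus 3 SD, cut at about 13% in these data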;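 note: forskolin and galanin both at EC90 stimulate the cells; cAMP rise reported by CNG channel membrane potential dye signal; 0% = forskolin plus galanin with DMSO and 100% = forskolin alone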
OX1R antag-2: OX1R (HCRTR1) antagonists, primary screen, fluorescence, CHO/OX1R cells, Fluo-8 calcium, orexin A | Orexin/Hypocretin receptor type 1 (Homo sapiens), O43613 | 330,000 compounds, 0.43% hits | inhibition, % at 5 µM | Fluo-8 calcium fluorescence;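 active = inhibition above its plate's threshold, mean inhibition of all tested compounds on the plate plus 3 SD, cut at about 37% in these data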;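 note: 0% = orexin A challenge wells and 100% = SB-334867-A antagonist wells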
OX1R Fluo8 conf: OX1R (HCRTR1) antagonists, confirmation, fluorescence, CHO/OX1R cells, Fluo-8 calcium, orexin A | shares compounds with OX1R antag-2 | orexin A calcium Fluo-8 fluorescence | inhibition, % at 5 µM | 1,100 compounds, 38% hits; in the data active = inhibition above about 29%;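 note: 0% = agonist challenge alone and 100% = reference antagonist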
CHO Ca counter: ATP-evoked calcium inhibition in parental CHO, counter-screen for OX1R antagonist project, cell-based, fluorescence, CHO-K1, triplicate | shares compounds with OX1R antag-2 | ATP-induced calcium, Fluo-8 fluorescence | inhibition, % at 5.6 µM | 1,100 compounds, 9.3% hits | AID 492965, 2010;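 active = inhibition above a per-plate limit, the mean inhibition of that plate's test compounds plus 3 SD, cut at about 25% in these data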;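 note: 0% = ATP challenge with DMSO and 100% = DMSO without ATP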
OX1R HTRF confirm: OX1R (HCRTR1) antagonists, confirmation, cell-based, HTRF; AID 492964, 2010; OX1R-expressing cells, HTRF antagonist assay; 1,800 compounds, 49% hits; inhibition, % at 6.6 µM; shares compounds with OX1R antag-1; in the data active = inhibition above about 55%;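 note: CHO cells expressing OX1R stimulated with orexin A at about EC80; 0% = agonist challenge alone and 100% = reference antagonist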
CHO-K1 HTRF: signal inhibition in parental CHO-K1 cells, counter-screen for OX1R antagonist project, cell-based, HTRF; shares compounds with OX1R antag-1; HTRF counterscreen; inhibition, % at 6.6 µM; 1,800 compounds, 48% hits; AID 493232, 2011; in the data active = inhibition above about 17%;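 note: 0% = agonist challenge with vehicle and 100% = vehicle alone without agonist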
* hit, by the source's call; · = not tested or not shown. Sampled rows, rich in hits. Any-hit rate of the full collection: about 4.3%.

SMILES	CHO parental Ca	TAAR1 ag	OX1R antag-1	TAAR1 antagonist	GalR3 antagonist	OX1R antag-2	OX1R Fluo8 conf	CHO Ca counter	OX1R HTRF confirm	CHO-K1 HTRF
Cn1c(O)c(/C=C2\C=NN=C2c2ccccc2)sc1=S	-21	4	39*	-12	1	41*	9	-6	40	1
CN(Cc1ccccc1)C(=O)Cn1c(=O)oc2cc(S(=O)(=O)NCc3ccccc3)ccc21	7	18	48*	43	0	25	47*	7	88*	-10
CCCCN1C(=O)C(CC(=O)NCCCCc2ccccc2)CC(C(=O)N2CCCCCC2)=C1C (stereo not drawn)	·	1	·	1	-7	·	·	·	·	·
CCC(C)Nc1nc2ccccc2n2c(C)nnc12 (stereo not drawn)	-29	-1	5	-7	-11	-17	·	·	·	·
Cc1ccc(S(=O)(=O)N(C)C[C@@H]2Oc3ncc(C#CCC(C)C)cc3C(=O)N([C@H](C)CO)C[C@H]2C)cc1	·	1	·	6	-7	·	·	·	·	·
Cc1sc(NC(=O)Cn2[nH]c(=O)c3ccccc3c2=O)nc1-c1ccccc1	-10	0	74*	17	0	39*	43*	-4	76*	0
Cc1ccc(NC2CCCN(C(=O)c3cn(C)c4ccccc34)C2)cc1C (stereo not drawn)	-14	3	80*	-20	-4	27	23	-12	90*	2
Cc1sc2ncnc(N3CCC(C(=O)NCC(=O)Nc4ccc(F)c(F)c4)CC3)c2c1C	-20	8	22	41	0	-11	·	·	·	·
O=C(CCCOc1ccccc1)Nc1cccc([N+](=O)[O-])c1	12	11	31	12	-4	40	7	0	·	·
CCOC(=O)c1cnc(SCc2nc(N)nc(Nc3ccccc3)n2)nc1N	-27	11	73*	0	-6	38	35*	-24	48	6
COc1ccc(CNC(=O)C2CCN(c3nc(OC)nc(OC)n3)CC2)cc1	-13	6	10	-8	-5	-24	·	·	·	·
CC(=O)Nc1ccc2nc(NC(=O)c3cccs3)sc2c1	-7	2	20	-5	2	-9	·	·	·	·
CCN(CC)S(=O)(=O)c1ccc2oc(C(=O)NCc3ccc(F)cc3)c(C)c2c1	20	12	13	27	-2	25	0	-5	·	·
Cc1nc2cc(NC(=O)COc3ccccc3C#N)ccc2n1-c1ccccc1	3	16	122*	41	0	102*	83*	-4	92*	11
CN1CCN(S(=O)(=O)c2cccc(C(=O)NC3CCCC3)c2)CC1	-11	5	17	3	-4	-15	·	·	·	·
Cc1c(NC(=O)COC(=O)c2ccc(Cl)nc2)c(=O)n(-c2ccccc2)n1C	-14	2	8	-12	-4	-11	·	·	·	·
COc1ccc(CN(C(=O)CN2C(=O)C(C)Oc3ccccc32)C2CCCC2)c(OC)c1 (stereo not drawn)	-29	·	84*	·	·	59*	24	-13	77*	4

Bioassay records from PubChem BioAssay.
